From ChEMBL document CHEMBL2157949 (J Med Chem, 2012)
Activity calls are given as the source filed them. The calls are words filed in the database; no cut-off is given here.

Assays:
[1] = Growth inhibition of Chinese hamster RT16 cells expressing human folate receptor alpha incubated for 96 hrs by CellTiter-blue cell viability assay; format: functional, cell-based; settings: Cricetulus griseus, RT16, 96 h
[2] = Growth inhibition of Chinese hamster RT16 cells expressing human folate receptor alpha incubated for 96 hrs in presence of folic acid by CellTiter-blue cell viability assay; format: functional, cell-based; settings: Cricetulus griseus, RT16, 96 h
IGROV-1 [3] = assay: Growth inhibition of human IGROV1 cells endogenously expressing RFC/FRalpha/PCFT in presence of folic acid incubated for 96 hrs by CellTiter-blue cell viability assay; format: functional, cell-based; settings: IGROV-1, 96 h
KB [4] = assay: Growth inhibition of human KB cells endogenously expressing RFC/FRalpha/PCFT in presence of folic acid incubated for 96 hrs by CellTiter-blue cell viability assay; format: functional, cell-based
R2 [5] = assay: Growth inhibition of Chinese hamster R2 cells expressing empty vector control incubated for 96 hrs by CellTiter-blue cell viability assay; settings: Cricetulus griseus, R2, 96 h
R2 [6] = assay: Growth inhibition of Chinese hamster R2 cells expressing human PCFT incubated for 96 hrs by CellTiter-blue cell viability assay; format: functional, cell-based, Cricetulus griseus; settings: R2, 96 h
How it was run: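 R2/hPCFT4 CHO cells maintained beforehand in folate-free RPMI 1640 with dialyzed FBS, 25 nM LCV and G418. Assay: ~2500–5000 cells/well in folate-free RPMI 1640 (pH 7.2) with 25 nM LCV, 10% dialyzed FBS, antibiotics and L-glutamine, over a range of drug concentrations.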

[7] = Growth inhibition of Chinese hamster PC43-10 cells expressing reduced folate carrier incubated for 96 hrs by CellTiter-blue cell viability assay; format: functional, cell-based; settings: Cricetulus griseus, PC43-10, 96 h
R2 [8] = assay: Growth inhibition of Chinese hamster R2 cells deficient in reduced folate carrier and human folate receptor alpha incubated for 96 hrs by CellTiter-blue cell viability assay; format: cell-based, Cricetulus griseus; settings: R2, 96 h
IGROV-1 [9] = assay: Growth inhibition of human IGROV1 cells endogenously expressing RFC/FRalpha/PCFT incubated for 96 hrs by CellTiter-blue cell viability assay; format: functional, cell-based; settings: IGROV-1, 96 h
KB [10] = assay: Growth inhibition of human KB cells endogenously expressing RFC/FRalpha/PCFT incubated for 96 hrs by CellTiter-blue cell viability assay; format: functional, cell-based
[11] = molecular target: Folate receptor alpha (Homo sapiens) (UniProt P15328); format: cell-based; settings: CHO
KB [12] = assay: Growth inhibition of human KB cells endogenously expressing RFC/FRalpha/PCFT in presence of 60 uM adenosine incubated for 96 hrs by CellTiter-blue cell viability assay; format: functional, cell-based
KB [13] = assay: Growth inhibition of human KB cells endogenously expressing RFC/FRalpha/PCFT in presence of 10 uM thymidine incubated for 96 hrs by CellTiter-blue cell viability assay; format: functional, cell-based
IGROV-1 [14] = assay: Growth inhibition of human IGROV1 cells endogenously expressing RFC/FRalpha/PCFT in presence of 60 uM adenosine incubated for 96 hrs by CellTiter-blue cell viability assay; format: functional, cell-based
IGROV-1 [15] = assay: Growth inhibition of human IGROV1 cells endogenously expressing RFC/FRalpha/PCFT in presence of 320 uM 5-amino-4-imidazolecarboxamide incubated for 96 hrs by CellTiter-blue cell viability assay; format: functional, cell-based
[16] = molecular target: T1, Proton-coupled folate transporter (Homo sapiens, UniProt Q96NT5); assay: Inhibition of [3H]MTX transport at human PCFT expressed in Chinese hamster R2 cells at pH 5.5 by Dixon plot; format: cell-based
T1 sequence (Q96NT5 whole entry): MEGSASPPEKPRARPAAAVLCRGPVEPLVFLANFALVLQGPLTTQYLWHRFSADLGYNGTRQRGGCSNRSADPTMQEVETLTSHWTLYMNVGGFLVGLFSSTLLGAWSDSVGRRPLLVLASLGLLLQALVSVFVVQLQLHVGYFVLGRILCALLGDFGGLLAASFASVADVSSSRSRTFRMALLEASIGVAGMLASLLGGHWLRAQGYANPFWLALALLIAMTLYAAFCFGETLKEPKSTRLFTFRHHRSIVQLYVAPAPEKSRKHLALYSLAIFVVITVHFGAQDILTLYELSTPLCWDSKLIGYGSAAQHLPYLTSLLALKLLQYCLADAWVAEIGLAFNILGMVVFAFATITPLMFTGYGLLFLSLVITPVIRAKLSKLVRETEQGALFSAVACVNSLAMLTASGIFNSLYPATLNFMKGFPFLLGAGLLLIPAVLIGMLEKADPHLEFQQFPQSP
How it was run: (§1)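 R2/hPCFT4 CHO cells grown in spinner flasks, resuspended in HBS at pH 6.8 or MES-buffered saline at pH 5.5. Uptake quenched with ice-cold DPBS and normalized to protein. Mean ± SE, n=4–8.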

KB [17] = assay: Growth inhibition of human KB cells endogenously expressing RFC/FRalpha/PCFT in presence of 50 nM leucovorin incubated for 96 hrs by CellTiter-blue cell viability assay; format: functional, cell-based
How it was run: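 KB cells in complete folate-free RPMI 1640 with 10% dialyzed FBS and LCV at 50 nM (versus the standard 2 nM), exposed to a range of antifolate concentrations for up to 96 h. Cell density read by CellTiter-blue fluorescence and normalized to drug-free cells. Representative data from experiments run in duplicate.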

IGROV-1 [18] = assay: Growth inhibition of human IGROV1 cells endogenously expressing RFC/FRalpha/PCFT in presence of 10 uM thymidine incubated for 96 hrs by CellTiter-blue cell viability assay; format: functional, cell-based
[19] = molecular target: T1, Proton-coupled folate transporter; assay: Inhibition of [3H]MTX transport at human PCFT expressed in Chinese hamster R2 cells at pH 6.8 by Dixon plot; format: cell-based; how it was run: as §1
KB [20] = assay: Growth inhibition of human KB cells endogenously expressing RFC/FRalpha/PCFT in presence of 320 uM 5-amino-4-imidazolecarboxamide incubated for 96 hrs by CellTiter-blue cell viability assay; format: functional, cell-based
KB [21] = assay: Inhibition of colony formation of human KB cells endogenously expressing RFC/FRalpha/PCFT incubated for 14 days by methylene blue staining based clonogenicty assay; format: functional, cell-based; settings: 336 h

Chain of Folate receptor alpha (Homo sapiens) (P15328 25-234 limits assumed): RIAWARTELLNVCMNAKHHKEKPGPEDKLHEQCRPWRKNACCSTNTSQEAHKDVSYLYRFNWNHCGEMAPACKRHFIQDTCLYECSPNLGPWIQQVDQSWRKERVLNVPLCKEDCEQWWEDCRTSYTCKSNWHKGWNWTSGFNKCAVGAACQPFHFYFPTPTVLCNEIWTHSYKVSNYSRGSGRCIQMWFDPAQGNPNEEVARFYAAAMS

With `Nc1nc2[nH]c(CCC#Cc3csc(C(=O)N[C@@H](CCC(=O)O)C(=O)O)c3)cc2c(=O)[nH]1` the IC50 [1] was 13.5 nM, the IC50 [2] was > 1000 nM and the IC50 (IGROV-1 [3]) was > 1000 nM. The IC50 (KB [4]) was > 1000 nM, the IC50 (R2 [5]) was > 1000 nM and the IC50 (R2 [6]) was > 1000 nM. For the same molecule, the IC50 [7] was > 1000 nM, the IC50 (R2 [8]) was > 1000 nM and the IC50 (IGROV-1 [9]) was > 1000 nM. The IC50 (KB [10]) was > 1000 nM.

With `Nc1nc2[nH]c(CCCCc3ccsc3C(=O)N[C@@H](CCC(=O)O)C(=O)O)cc2c(=O)[nH]1` the IC50 [1] was > 1000 nM, the IC50 [2] was > 1000 nM and the IC50 (KB [4]) was > 1000 nM. For the same molecule, the IC50 (R2 [5]) was > 1000 nM, the IC50 (R2 [6]) was > 1000 nM and the IC50 [7] was > 1000 nM. The IC50 (R2 [8]) was > 1000 nM and the IC50 (KB [10]) was 267 nM.

In the case of `Nc1nc2[nH]c(CCC#Cc3sccc3C(=O)N[C@@H](CCC(=O)O)C(=O)O)cc2c(=O)[nH]1`, the IC50 [1] is reported as > 1000 nM, the IC50 [2] is reported as > 1000 nM and the IC50 (KB [4]) is reported as > 1000 nM. For the same molecule, the IC50 (R2 [5]) was > 1000 nM, the IC50 (R2 [6]) was > 1000 nM and the IC50 [7] was > 1000 nM. For the same molecule, the IC50 (R2 [8]) was > 1000 nM and the IC50 (KB [10]) was > 1000 nM.

With `Nc1nc2[nH]c(CCCCc3csc(C(=O)N[C@@H](CCC(=O)O)C(=O)O)c3)cc2c(=O)[nH]1` the IC50 [1] was 2.54 nM, the IC50 [2] was > 1000 nM and the IC50 (IGROV-1 [3]) was > 1000 nM. The relative binding affinity (RBA) [11] was > 1, the “growth inhibition (GI)” value (KB [12]) was “inactive” and the “growth inhibition (GI)” value (KB [13]) was “Active”. For the same molecule, the “growth inhibition (GI)” value (IGROV-1 [14]) was “inactive”, the “growth inhibition (GI)” value (IGROV-1 [15]) was “inactive” and the IC50 (KB [4]) was > 1000 nM. The Ki [16] was 390 nM, the IC50 (R2 [5]) was > 1000 nM and the IC50 (R2 [6]) was 41.5 nM. For the same molecule, the IC50 [7] was > 1000 nM, the IC50 (KB [17]) was 3.4 nM and the IC50 (R2 [8]) was > 1000 nM. For the same molecule, the “growth inhibition (GI)” value (IGROV-1 [18]) was “Active”, the IC50 (IGROV-1 [9]) was 0.48 nM and the Ki [19] was 28100 nM. For the same molecule, the “growth inhibition (GI)” value (KB [20]) was “inactive”, the IC50 (KB [21]) was 0.39 nM and the IC50 (KB [10]) was 0.17 nM.

In the case of `Nc1nc2[nH]c(CCC#Cc3cc(C(=O)N[C@@H](CCC(=O)O)C(=O)O)cs3)cc2c(=O)[nH]1`, the IC50 [1] is reported as 8.26 nM, the IC50 [2] is reported as > 1000 nM and the IC50 (IGROV-1 [3]) is reported as > 1000 nM. For the same molecule, the IC50 (KB [4]) was > 1000 nM, the IC50 (R2 [5]) was > 1000 nM and the IC50 (R2 [6]) was > 1000 nM. For the same molecule, the IC50 [7] was > 1000 nM, the IC50 (R2 [8]) was > 1000 nM and the IC50 (IGROV-1 [9]) was > 1000 nM. For the same molecule, the IC50 (KB [10]) was > 1000 nM.

In the case of `Nc1nc2[nH]c(CCCCc3cscc3C(=O)N[C@@H](CCC(=O)O)C(=O)O)cc2c(=O)[nH]1`, the IC50 [1] is reported as 147 nM, the IC50 [2] is reported as > 1000 nM and the IC50 (IGROV-1 [3]) is reported as > 1000 nM. The IC50 (KB [4]) was > 1000 nM, the IC50 (R2 [5]) was > 1000 nM and the IC50 (R2 [6]) was > 1000 nM. For the same molecule, the IC50 [7] was > 1000 nM, the IC50 (R2 [8]) was > 1000 nM and the IC50 (IGROV-1 [9]) was 103 nM. For the same molecule, the IC50 (KB [10]) was 35.3 nM.
